Measured values: ChEMBL document CHEMBL1135578, “Rhodacyanine dyes as antimalarials. 1. Preliminary evaluation of their activity and toxicity” (J Med Chem, 2002)

How the values were obtained:
Plasmodium falciparum = test: In vitro antimalarial activity against chloroquine-sensitive Plasmodium falciparum FCR3; assay type: functional, organism-based
Procedure, shortened: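 In vitro growth of chloroquine-sensitive P. falciparum FCR-3 read as EC50; some entries are given as EC70 values (% parasite growth observed) where noted.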

FM3A [1] = test: Cytotoxicity against mouse mammary tumor FM3A cells representing a model of host; assay type: functional, cell-based
Procedure, shortened: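 Growth of mouse mammary tumor FM3A cells, used as a host model, read as EC50; some entries are given as lower-effect ECx values (% growth observed) where noted.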

FM3A [2] = test: (§1) Selective toxicity- EC50 value of FM3A / EC50 value of Plasmodium falciparum; assay type: cell-based; settings: mouse, fm3a
Procedure, shortened: (§2)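 Ratio computed as EC50 in FM3A cells divided by EC50 against P. falciparum FCR-3.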

[3] = as §1; assay type: cell-based; settings: mouse, FM3A cells; read-out: Toxicity ratio; procedure, shortened: as §2

EC50 (Plasmodium falciparum) | EC50 (Plasmodium falciparum; Plasmodium falciparum) | SMILES | EC50 (FM3A [1]; fm3a) | Toxicity ratio (FM3A [2]) | EC50 (FM3A [1]; Mus musculus, FM3A) | selectivity ratio [3]
> 38 nM | – | C=CCn1c(=O)/c(=C2\Sc3ccccc3N2C)s/c1=C\c1cccc[n+]1C [listing 1 of 2 here] | – | – | – | –
26 nM | – | CCn1c(=O)/c(=C2\Sc3ccccc3N2C)s/c1=C\c1cccc[n+]1C.[Cl-] | 16000 nM | 620 | – | –
– | 31 nM | CN1/C(=c2\s/c(=C\c3cccc[n+]3C)n(Cc3ccccc3)c2=O)Sc2ccccc21 | – | – | 800 nM | 26
– | 28 nM | CCn1c(=O)/c(=C2\Sc3ccccc3N2C)s/c1=C\c1cccc[n+]1C | – | – | 14000 nM | 500
– | 45 nM | CN1/C(=c2\s/c(=C\c3cccc[n+]3C)n(C)c2=O)Sc2ccccc21 | – | – | 3800 nM | 84
22 nM | – | CCn1c(=O)/c(=C2\Sc3ccccc3N2C)s/c1=C\c1cccc[n+]1C.[OH-] | 13000 nM | 590 | – | –
– | 240 nM | CCn1c(=O)/c(=C2\C=Cc3ccccc3N2C)s/c1=C\c1cccc[n+]1C | – | – | – | –
– | 70 nM | CCn1c(=O)/c(=C2\Sc3ccccc3N2C)s/c1=C\c1cccc[n+]1CC | – | – | 15000 nM | 210
– | 240 nM | CN1/C(=C\c2cccc[n+]2C)Sc2ccccc21 | – | – | – | –
12 nM | – | C=CCn1c(=O)/c(=C2\Sc3ccccc3N2C)s/c1=C\c1cccc[n+]1C [listing 2 of 2 here] | – | – | 12000 nM | 1000

Continued, compound first:

SMILES | EC50 (Plasmodium falciparum) | EC50 (Plasmodium falciparum; Plasmodium falciparum) | EC50 (FM3A [1]; fm3a) | Toxicity ratio (FM3A [2]) | EC50 (FM3A [1]; Mus musculus, FM3A) | selectivity ratio [3]
CCn1c(=O)/c(=C2\Sc3ccccc3N2C)s/c1=C\c1cccc(-c2ccccc2)[n+]1C | – | 56 nM | – | – | 1900 nM | 34
CCn1c(=O)/c(=C2\Sc3ccccc3N2C)s/c1=C\c1cccc[n+]1C.Cc1ccc(S(=O)(=O)[O-])cc1 | 23 nM | – | 11000 nM | 480 | – | –
CC[N+]1=C(SC)S/C(=C2/Sc3ccccc3N2C)C1=O | – | 3700 nM | – | – | – | –
CCn1c(=O)/c(=C2\Sc3cc(C(F)(F)F)ccc3N2C)s/c1=C\c1cccc[n+]1CC | – | 66 nM | – | – | 4200 nM | 64
CCn1c(=O)/c(=C2\Sc3ccccc3N2C)s/c1=C\c1ccc2ccccc2[n+]1C | – | 4.6 nM | – | – | 580 nM | 130
CCn1c(=O)/c(=C2\SCCN2C)s/c1=C\c1cccc[n+]1C | – | 230 nM | – | – | > 34000 nM | > 150
CCN1C(=O)/C(=C2\Sc3ccccc3N2C)SC1=S | – | > 28000 nM | – | – | – | –
CCn1c(=O)/c(=C2\Sc3ccccc3N2C)s/c1=C\c1cc[n+](C)cc1 | – | 56 nM | – | – | > 24000 nM | > 430
CCn1c(=O)/c(=C2\Sc3ccccc3N2C)s/c1=C\c1cccc[n+]1CCCCC(=O)O | – | 680 nM | – | – | > 18000 nM | > 26
C=CCn1c(=O)/c(=C2\Sc3ccccc3N2C)s/c1=C\c1cc[n+](C)cc1 | – | 14 nM | – | – | 6700 nM | 480
CN1/C(=c2\s/c(=C\c3cc[n+](C)cc3)n(Cc3ccccc3)c2=O)Sc2ccccc21 | – | 50 nM | – | – | 810 nM | 16
CC[n+]1ccccc1/C=c1\s/c(=C2/Sc3ccccc3N2C)c(=O)n1CCCCC(=O)O | – | 1500 nM | – | – | > 17000 nM | > 11
CCn1c(=O)/c(=C2\Sc3ccc4ccccc4c3N2C)s/c1=C\c1cccc[n+]1CCO | – | 43 nM | – | – | 5000 nM | 120
CCn1c(=O)/c(=C2\Sc3ccccc3N2C)s/c1=C\c1cc[n+](C)c2ccccc12 | – | 7.8 nM | – | – | 680 nM | 87
CCN1C(=O)CS/C1=C\c1sc2ccccc2[n+]1CC | – | 520 nM | – | – | – | –
CCn1c(=O)/c(=C2\Sc3ccccc3N2C)s/c1=C\c1cccc[n+]1CCO | – | 210 nM | – | – | > 17000 nM | > 81
CCn1c(=O)/c(=C2\C=CC=CN2C)s/c1=C\c1cccc[n+]1C | – | 350 nM | – | – | – | –
CCN(CC)CCCC(C)Nc1ccnc2cc(Cl)ccc12 (stereo not given) [CHLOROQUINE] | – | – | – | – | – | 1800
CN(C)c1ccc2nc3ccc(N(C)C)cc3[s+]c2c1 [METHYLENE BLUE ANHYDROUS] | – | 17 nM | – | – | 1100 nM | 65
C=C[C@H]1C[N@@]2CC[C@H]1C[C@H]2[C@H](O)c1ccnc2ccc(OC)cc12 [QUININE] | – | – | – | – | – | 910
COC(=O)c1ccccc1-c1c2ccc(=N)cc-2oc2cc(N)ccc12 [RHODAMINE123] | – | 300 nM | – | – | 10000 nM | 33
